In ChEMBL document CHEMBL1127642, “Potent, selective, and systemically-available inhibitors of acyl-coenzyme A:cholesterol acyl transferase (ACAT)” (J Med Chem, 1994):
Activity calls are given as the source filed them. No cut-off for these calls is given here.

Experiments:
[1] = target: T1, Sterol O-acyltransferase 1 (Rattus norvegicus, UniProt O70536); experiment: In vitro potency was determined using Acyl coenzyme A:cholesterol acyltransferase in liver microsomes from rats; parameters: species or system Microsome
T1 sequence (O70536 whole entry): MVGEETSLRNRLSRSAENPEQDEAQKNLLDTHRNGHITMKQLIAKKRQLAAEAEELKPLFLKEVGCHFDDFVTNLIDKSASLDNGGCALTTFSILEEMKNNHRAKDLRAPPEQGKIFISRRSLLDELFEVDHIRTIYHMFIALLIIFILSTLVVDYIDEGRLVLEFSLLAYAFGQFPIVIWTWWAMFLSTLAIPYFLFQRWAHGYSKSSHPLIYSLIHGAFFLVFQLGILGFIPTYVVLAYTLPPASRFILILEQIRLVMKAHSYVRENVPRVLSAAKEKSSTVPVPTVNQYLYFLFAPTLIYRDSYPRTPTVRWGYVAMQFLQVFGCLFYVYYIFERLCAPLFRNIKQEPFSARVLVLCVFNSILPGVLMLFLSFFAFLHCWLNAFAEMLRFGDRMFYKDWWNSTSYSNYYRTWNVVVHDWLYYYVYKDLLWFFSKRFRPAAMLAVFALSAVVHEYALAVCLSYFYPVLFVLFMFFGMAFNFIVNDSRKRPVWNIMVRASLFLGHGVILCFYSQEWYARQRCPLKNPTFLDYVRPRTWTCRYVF
Outline: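 Enzyme source was liver microsomes prepared from chow-fed Sprague-Dawley rats, assayed for ACAT activity by the Billheimer method. IC50 was determined.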

[2] = test system: Cricetinae gen. sp.; experiment: Effects on cholesterol absorption in hamsters; assay type: functional, organism-based; settings: Cricetulus griseus
Outline: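 Cholesterol-fed hamsters received radiolabeled cholesterol in a liquid diet together with the drug, and untreated controls were included. Animals were sacrificed 24 h later. Absorption inhibition was estimated from plasma and liver radioactivity relative to controls. Dose-response studies gave ED50, and chow-fed hamsters were also tested.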

[3] = Dose required for 50 percent inhibition of lecithin cholesterol acyl transferase in vitro in rats at 300 uM; No effect
[4] = target: T2, Bile salt-activated lipase (Bos taurus) (UniProt P30122); experiment: Dose required for 50 percent inhibition of Pancreatic cholesterol esterase in vitro in rats at 300 uM; No effect
T2 sequence (whole entry): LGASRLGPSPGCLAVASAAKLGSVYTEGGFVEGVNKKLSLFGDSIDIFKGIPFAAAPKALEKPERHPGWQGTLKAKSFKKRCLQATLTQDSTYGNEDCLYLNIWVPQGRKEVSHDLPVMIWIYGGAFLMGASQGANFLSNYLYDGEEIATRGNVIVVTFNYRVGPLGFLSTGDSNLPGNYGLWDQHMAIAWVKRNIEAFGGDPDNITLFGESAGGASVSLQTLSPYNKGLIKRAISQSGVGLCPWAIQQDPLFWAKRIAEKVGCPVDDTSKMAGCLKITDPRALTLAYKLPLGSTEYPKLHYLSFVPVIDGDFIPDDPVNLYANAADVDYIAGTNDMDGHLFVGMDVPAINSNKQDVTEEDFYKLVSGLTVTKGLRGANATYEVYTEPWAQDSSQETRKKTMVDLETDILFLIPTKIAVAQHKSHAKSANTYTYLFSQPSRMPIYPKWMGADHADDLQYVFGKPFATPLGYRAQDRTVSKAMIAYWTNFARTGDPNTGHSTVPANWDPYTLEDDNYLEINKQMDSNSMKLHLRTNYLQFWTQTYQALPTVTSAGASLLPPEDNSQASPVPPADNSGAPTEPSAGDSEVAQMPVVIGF

[5] = test system: Oryctolagus cuniculus; experiment: Evaluation for the plasma cholesterol lowering in rabbits at the dose 5 mg/kg; assay type: functional, organism-based; parameters: dose 5 mg/kg
Outline: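 Cholesterol-fed New Zealand White rabbits: diet with 0.4% cholesterol and 5% peanut oil for 4 weeks, drug given over the final 3 weeks at a single dose of 5 mg/kg. Read-out is total plasma cholesterol (mg/dL) against untreated controls, mean ± standard deviation, n = 5 per group.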

[6] = Dose required for 50 percent inhibition of rat Pancreatic cholesterol esterase in vitro No effect at 300 uM
[7] = Dose required for 50 percent inhibition of lecithin cholesterol acyl transferase in vitro in rats at 30 uM; No effect
[8] = target: T3, 3-hydroxy-3-methylglutaryl-coenzyme A reductase (Rattus norvegicus) (UniProt P51639); experiment: Dose required for 50 percent inhibition of 3-Hydroxy-3-methylglutaryl coenzyme A reductase in vitro in rats at 100 uM; No effect
T3 sequence (whole entry): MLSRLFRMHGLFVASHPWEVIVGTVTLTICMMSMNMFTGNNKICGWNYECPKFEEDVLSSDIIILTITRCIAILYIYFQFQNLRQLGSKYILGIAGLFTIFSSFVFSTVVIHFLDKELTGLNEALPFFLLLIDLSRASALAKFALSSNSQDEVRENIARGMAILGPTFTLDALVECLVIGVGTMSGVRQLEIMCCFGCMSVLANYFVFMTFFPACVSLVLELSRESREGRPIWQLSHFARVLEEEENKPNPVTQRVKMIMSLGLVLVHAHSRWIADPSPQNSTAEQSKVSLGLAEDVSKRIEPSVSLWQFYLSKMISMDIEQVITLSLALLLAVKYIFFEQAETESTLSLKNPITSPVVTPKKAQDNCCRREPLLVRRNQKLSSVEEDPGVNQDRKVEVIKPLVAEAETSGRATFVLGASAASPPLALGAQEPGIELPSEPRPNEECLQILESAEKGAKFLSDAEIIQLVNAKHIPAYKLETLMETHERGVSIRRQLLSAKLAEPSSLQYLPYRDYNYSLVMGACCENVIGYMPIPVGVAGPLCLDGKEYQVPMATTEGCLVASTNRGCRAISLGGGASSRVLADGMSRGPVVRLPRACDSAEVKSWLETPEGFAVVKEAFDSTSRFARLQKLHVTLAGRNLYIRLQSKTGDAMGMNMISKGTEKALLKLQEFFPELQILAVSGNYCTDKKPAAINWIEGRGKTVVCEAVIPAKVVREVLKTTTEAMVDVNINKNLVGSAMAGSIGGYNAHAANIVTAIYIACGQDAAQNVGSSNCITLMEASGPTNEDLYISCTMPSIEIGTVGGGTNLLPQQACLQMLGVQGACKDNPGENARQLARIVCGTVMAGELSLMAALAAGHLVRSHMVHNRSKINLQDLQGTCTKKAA

[9] = target: T4, Sterol O-acyltransferase 1 (Rattus norvegicus) (UniProt O70536); settings: 0.135 uM
T4 sequence (whole entry): T1 sequence (O70536 whole entry)

Compound | IC50 [1] [nM] | Absorption [2] [mg/kg] | inhibition [3] | inhibition [4] | Level [5] [mg/dL] | inhibition [6] | inhibition [7] | inhibition [8] | inhibition [9] [%]
CCCCCCCC[C@H](SCCCCCC)C(=O)Nc1c(SC)cc(C)nc1SC | 22 | 0.009 | inactive | inactive | 98 | inactive |  |  | 
CCCCCCCC[C@@H](SCCCCCC)C(=O)Nc1c(SC)ccc2ncccc12 | 750 |  |  |  |  |  |  |  | 
CCCCCCCCC(SCCCCCC)C(=O)Nc1c(SC)cc(C)nc1SC (single isomer, unassigned) | 160 |  |  |  |  |  |  |  | 
CCCCCCCC[C@H](SCCCCCC)C(=O)Nc1c(SC)ccc2ncccc12 | 135 | 0.24 |  |  | 123 |  | inactive | inactive | 50
